Measurements from ChEMBL document CHEMBL4138133, “2,3-Dihydro-3β-methoxy Withaferin-A Protects Normal Cells against Stress: Molecular Evidence of Its Potent Cytoprotective Activity” (J Nat Prod, 2017).
Active and inactive are the calls of the source. The rule behind the calls is not given here.

Columns and labels:
[1] = target: Kelch-like ECH-associated protein 1 (Homo sapiens, UniProt Q14145); assay: Activation of keap1 in human TIG3 cells assessed as Nrf2 nuclear accumulation at 0.6 uM by immuno staining analysis; format: cell-based
Sequence of Kelch-like ECH-associated protein 1 (Q14145 whole entry): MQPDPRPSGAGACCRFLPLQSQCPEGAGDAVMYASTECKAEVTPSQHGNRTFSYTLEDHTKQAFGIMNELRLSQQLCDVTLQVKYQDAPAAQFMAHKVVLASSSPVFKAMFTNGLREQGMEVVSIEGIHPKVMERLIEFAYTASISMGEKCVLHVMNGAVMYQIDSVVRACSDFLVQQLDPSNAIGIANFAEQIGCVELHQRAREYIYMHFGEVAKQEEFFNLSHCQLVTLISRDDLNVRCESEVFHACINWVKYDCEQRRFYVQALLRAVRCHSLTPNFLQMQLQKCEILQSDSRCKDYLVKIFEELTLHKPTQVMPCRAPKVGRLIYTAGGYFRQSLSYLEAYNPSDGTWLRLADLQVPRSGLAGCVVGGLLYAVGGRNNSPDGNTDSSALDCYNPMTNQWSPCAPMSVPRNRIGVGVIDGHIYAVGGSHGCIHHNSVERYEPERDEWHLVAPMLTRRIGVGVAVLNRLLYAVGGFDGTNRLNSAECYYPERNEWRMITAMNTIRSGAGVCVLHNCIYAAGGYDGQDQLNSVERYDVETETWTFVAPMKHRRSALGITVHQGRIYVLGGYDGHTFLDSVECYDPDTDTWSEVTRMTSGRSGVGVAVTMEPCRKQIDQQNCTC
In short: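 Methanol-fixed (chilled absolute methanol) TIG-3 fibroblasts treated with Wi-A or 3βmWi-A; immunofluorescence staining with antibodies, imaged by epifluorescence microscopy; signal quantitated from three independent experiments.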

[2] = target: MAP kinase p38 (Homo sapiens) (UniProt O15264+Q15759+Q16539+P53778); assay: Induction of p38 MAPK phosphorylation at Thr180/Tyr182 residues in UV-irradiated human TIG3 cells using 50 mJ/cm2 of UV radiations followed by compound addition by immuno fluorescence staining based analysis
In short: (§1)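 TIG-3 fibroblasts (DMEM, 10% FBS, 37 °C) stressed with H2O2 (500 μM, 2 h) or UV (50 mJ/cm2), then recovered in compound-supplemented medium. Cells fixed in chilled absolute methanol and immunostained for the marker. Images taken by fluorescence microscopy and staining intensity quantified. Triplicate experiments.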

[3] = tested on: TIG-3; assay: Cytoprotective activity against H2O2-induced oxidative stress in human TIG3 cells assessed as decrease in protein disulfide isomerase expression level at 0.6 uM pretreated with H2O2 for 2 hrs followed by compound addition by immuno fluorescence staining based analysis; format: functional, cell-based; in short: as §1
[4] = tested on: TIG-3; assay: Cytoprotective activity against H2O2-induced oxidative stress in human TIG3 cells assessed as decrease in gammaH2AX level at 0.6 uM pretreated with H2O2 for 2 hrs followed by compound addition by immuno fluorescence staining based analysis; format: functional, cell-based; in short: as §1
[5] = target: Mitogen-activated protein kinase 3 (Homo sapiens) (UniProt P27361); assay: Induction of ERK1 phosphorylation at Thr202 residues in UV-irradiated human TIG3 cells using 50 mJ/cm2 of UV radiations followed by compound addition by immuno fluorescence staining based analysis; in short: as §1
Sequence of Mitogen-activated protein kinase 3 (Homo sapiens) (P27361 whole entry): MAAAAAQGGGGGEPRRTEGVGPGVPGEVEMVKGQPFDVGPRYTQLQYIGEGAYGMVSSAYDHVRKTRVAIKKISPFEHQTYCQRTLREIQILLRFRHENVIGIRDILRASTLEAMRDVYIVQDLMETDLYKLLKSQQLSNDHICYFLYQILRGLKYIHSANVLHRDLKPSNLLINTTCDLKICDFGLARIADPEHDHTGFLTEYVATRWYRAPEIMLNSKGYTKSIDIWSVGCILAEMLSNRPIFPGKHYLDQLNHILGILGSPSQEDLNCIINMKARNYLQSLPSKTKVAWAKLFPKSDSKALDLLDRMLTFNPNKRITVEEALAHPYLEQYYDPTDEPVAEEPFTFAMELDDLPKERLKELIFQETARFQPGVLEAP

[6] = tested on: TIG-3; assay: Induction of oxidative stress in human TIG3 cells assessed as increase in CARF expression level at 0.6 uM by immunoblot analysis; format: cell-based; details: tig-3, 0.6 µM
In short: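 TIG-3 cells treated with compound, lysed in NP40 buffer (centrifuged 20 min, 4 °C); 10−20 μg protein immunoblotted for indicated proteins; band quantitation from three independent experiments, Student's t or Mann−Whitney test.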

[7] = target: Mitogen-activated protein kinase 1 (Homo sapiens) (UniProt P28482); assay: Induction of ERK2 phosphorylation at Tyr204 residues in UV-irradiated human TIG3 cells using 50 mJ/cm2 of UV radiations followed by compound addition by immuno fluorescence staining based analysis; in short: as §1
Sequence of Mitogen-activated protein kinase 1 (Homo sapiens) (P28482 whole entry): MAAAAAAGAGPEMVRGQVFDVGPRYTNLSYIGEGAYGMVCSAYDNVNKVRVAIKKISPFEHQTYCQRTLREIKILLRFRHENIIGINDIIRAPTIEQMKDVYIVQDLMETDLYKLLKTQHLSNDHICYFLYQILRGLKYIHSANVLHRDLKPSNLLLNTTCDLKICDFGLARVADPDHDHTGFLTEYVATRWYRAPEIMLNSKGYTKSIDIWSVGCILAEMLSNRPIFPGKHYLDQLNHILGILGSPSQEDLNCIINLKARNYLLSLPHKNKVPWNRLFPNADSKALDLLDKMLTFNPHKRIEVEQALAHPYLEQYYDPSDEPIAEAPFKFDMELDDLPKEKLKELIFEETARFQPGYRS

[8] = target: Mitogen-activated protein kinase 1 (Homo sapiens) (UniProt P28482); assay: Induction of ERK2 phosphorylation at Tyr204 residues in H2O2 treated human TIG3 cells pretreated with H2O2 for 2 hrs followed by compound addition by immuno fluorescence staining based analysis; in short: as §1
[9] = target: RAC-alpha serine/threonine-protein kinase (Homo sapiens) (UniProt P31749); assay: Induction of Akt phosphorylation at Ser473 residues in H2O2 treated human TIG3 cells at 0.6 uM pretreated with H2O2 for 2 hrs followed by compound addition by immunoblot analysis
Sequence of RAC-alpha serine/threonine-protein kinase (Homo sapiens) (P31749 whole entry): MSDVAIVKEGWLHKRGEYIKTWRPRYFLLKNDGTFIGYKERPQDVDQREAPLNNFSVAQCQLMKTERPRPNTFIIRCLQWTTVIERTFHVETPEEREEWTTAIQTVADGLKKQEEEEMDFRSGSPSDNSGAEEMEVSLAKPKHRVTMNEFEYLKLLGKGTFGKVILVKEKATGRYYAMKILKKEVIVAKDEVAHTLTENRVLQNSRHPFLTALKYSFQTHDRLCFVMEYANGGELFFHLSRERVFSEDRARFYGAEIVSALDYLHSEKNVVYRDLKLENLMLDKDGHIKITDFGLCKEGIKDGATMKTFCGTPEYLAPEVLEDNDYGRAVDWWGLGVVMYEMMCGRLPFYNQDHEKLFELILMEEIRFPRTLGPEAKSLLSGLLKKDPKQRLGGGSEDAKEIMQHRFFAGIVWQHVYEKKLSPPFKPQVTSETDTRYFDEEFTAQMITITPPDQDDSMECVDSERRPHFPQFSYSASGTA
In short: (§2)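 TIG-3 cells stressed with H2O2 (500 μM, 2 h), then recovered in medium containing 0.3 or 0.6 μM compound. Lysed in NP40 buffer; 10−20 μg protein immunoblotted for pAkt Ser473, p-p38 Thr180/Tyr182, p-p44/42 Thr202/Tyr204, β-catenin, survivin, Bcl-2 or full-length PARP-1. Triplicate experiments.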

[10] = tested on: TIG-3; assay: Cytoprotective activity against cisplatin-induced stress in human TIG3 cells assessed as increase in cell survival pretreated with cisplatin for 24 hrs followed by compound addition measured after 2 days by crystal violet staining based assay; format: functional
[11] = organism: Homo sapiens; assay: Induction of AKT/p38/p44 MAPK-mediated survivin expression level in H2O2 treated human TIG3 cells at 0.6 uM pretreated with H2O2 for 2 hrs followed by compound addition by immunoblot analysis; in short: as §2
[12] = tested on: TIG-3; assay: Cytotoxicity against human TIG3 cells assessed as reduction in cell viability at 1 to 10 uM after 72 hrs; format: cell-based; details: tig-3, 72 h
In short: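 Normal fibroblasts in DMEM/10% FBS at 37 °C given 0.15 to 50 μM compound for 48 or 72 h; viability determined; triplicate, mean ± SEM.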

[13] = tested on: TIG-3; assay: Cytoprotective activity against H2O2-induced oxidative stress in human TIG3 cells assessed as increase in full length PARP level at 0.6 uM pretreated with H2O2 for 2 hrs followed by compound addition by immunoblot analysis; format: functional, cell-based; in short: as §2
[14] = tested on: TIG-3; assay: Cytoprotective activity against etoposide-induced stress in human TIG3 cells assessed as increase in cell survival pretreated with etoposide for 24 hrs followed by compound addition measured after 2 days by crystal violet staining based assay; format: functional
[15] = target: Mitogen-activated protein kinase 1 (Homo sapiens) (UniProt P28482); assay: Induction of ERK2 phosphorylation at Tyr204 residues in H2O2 treated human TIG3 cells at 0.6 uM pretreated with H2O2 for 2 hrs followed by compound addition by immunoblot analysis; in short: as §2
[16] = tested on: TIG-3; assay: Cytoprotective activity against UV irradiation-induced stress in human TIG3 cells assessed as decrease in CARF level irradiated with 50 mJ/cm2 of UV radiations followed by compound addition by immuno fluorescence staining based assay; format: functional, cell-based
[17] = tested on: TIG-3; assay: Cytotoxicity against human TIG3 cells assessed as decrease in ROS generation at 1.5 to 3 uM after 48 hrs; format: cell-based; details: tig-3, 48 h
[18] = tested on: TIG-3; assay: Cytoprotective activity against UV irradiation-induced stress in human TIG3 cells assessed as increase in cell survival at 3 uM irradiated with 50 mJ/cm2 of UV radiations followed by compound addition measured after 72 hrs by crystal violet staining based assay; format: functional
[19] = tested on: TIG-3; assay: Cytoprotective activity against UV irradiation-induced stress in human TIG3 cells assessed as decrease in p53 level irradiated with 50 mJ/cm2 of UV radiations followed by compound addition by immuno fluorescence staining based assay; format: functional, cell-based

Compound: CO[C@H]1CC(=O)[C@]2(C)[C@H]3CC[C@]4(C)[C@@H]([C@H](C)[C@H]5CC(C)=C(CO)C(=O)O5)CC[C@H]4[C@@H]3C[C@H]3O[C@]32[C@H]1O
- Activity [1]: Not Active
- Activity [2]: Active
- Activity [3]: Active
- Activity [4]: Active
- Activity [5]: Active
- Activity [6]: Non-Toxic
- Activity [7]: Active
- Activity [8]: Active
- Activity [9]: Active
- Activity [10]: Dose-dependent effect
- Activity [11]: Active
- Activity [12]: Non-Toxic
- Activity [13]: Active
- Activity [14]: Dose-dependent effect
- Activity [15]: Active
- Activity [16]: Active
- Activity [17]: Non-Toxic
- Activity [18]: Active
- Activity [19]: Active
